Converted amounts (≈) assume the structure as drawn.
Assays:
[1] = test system: Haemophilus influenzae; experiment: In vitro antimicrobial activity against aerobic bacteria Haemophilus influenzae 76; format: functional
[2] = test system: Mus musculus; experiment: Peripheral plasma levels in mice after oral administration of 100 mg/kg dose for 4 hr; format: functional, organism-based; design: dose 100 mg/kg
Outline: (§1)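 Mice were given the compound orally and sampled for peripheral plasma at each time point. Plasma was assayed microbiologically against Micrococcus luteus seeded in Antibiotic Medium 1. Inhibition zone sizes were read, and concentrations were calculated from each compound's own standard curve. Each value is the mean of five mice per time point.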

[3] = test system: Streptococcus; experiment: In vitro antimicrobial activity against aerobic bacteria Streptococcus B 8; format: functional
[4] = test system: Streptococcus; experiment: In vitro antimicrobial activity against aerobic bacteria Streptococcus B 5; format: functional
[5] = test system: Mus musculus; experiment: Peripheral plasma levels in mice after oral administration of 50 mg/kg dose for 1 hr; format: functional, organism-based; design: dose 50 mg/kg; outline: as §1
[6] = test system: Mus musculus; experiment: Peripheral plasma levels in mice after oral administration of 100 mg/kg dose for 2 hr; format: functional, organism-based; design: dose 100 mg/kg; outline: as §1
[7] = test system: Streptococcus; experiment: In vitro antimicrobial activity against aerobic bacteria Streptococcus D 9960; format: functional
[8] = test system: Staphylococcus epidermidis; experiment: In vitro antimicrobial activity against aerobic bacteria Streptococcus epi 270; format: functional
[9] = test system: Staphylococcus aureus; experiment: In vitro antimicrobial activity against aerobic bacteria Staphylococcus aureus 513E; format: functional
[10] = test system: Streptococcus; experiment: In vitro antimicrobial activity against aerobic bacteria Streptococcus D 8043; format: functional
[11] = test system: Enterococcus faecium; experiment: In vitro antimicrobial activity against Streptococcus faecium X66; format: functional, streptococcus fae-cium
[12] = test system: Streptococcus pyogenes; experiment: In vivo effective dose against experimental infections in rodent caused by Streptococcus pyogenes C203 when administered orally; format: functional; details: po
[13] = test system: Streptococcus pyogenes; experiment: In vivo effective dose against experimental infections in rodent caused by Streptococcus pyogenes C203 when administered sc; format: functional
[14] = test system: Haemophilus influenzae; experiment: In vitro antimicrobial activity against aerobic bacteria Haemophilus influenzae MX366,; format: functional
[15] = test system: Haemophilus influenzae; experiment: In vitro antimicrobial activity against Haemophilus influenzae.; format: functional
[16] = test system: Staphylococcus aureus; experiment: In vitro antimicrobial activity against aerobic bacteria Staphylococcus aureus V140,; format: functional
[17] = test system: Streptococcus; experiment: In vitro antimicrobial activity against aerobic bacteria Streptococcus G Kruder; format: functional; details: Streptococcus; read-out: MIC
[18] = test system: Staphylococcus aureus; experiment: In vitro antimicrobial activity against aerobic bacteria Staphylococcus aureus X400; format: functional
[19] = test system: Mus musculus; experiment: Peripheral plasma levels in mice after oral administration of 100 mg/kg dose for 0.5 hr; format: functional, organism-based; design: dose 100 mg/kg; outline: as §1
[20] = test system: Staphylococcus epidermidis; experiment: In vitro antimicrobial activity against aerobic bacteria Streptococcus epi 222; format: functional
[21] = test system: Streptococcus sanguinis; experiment: In vitro antimicrobial activity against aerobic bacteria Streptococcus sanguis MX132; format: functional
[22] = test system: Streptococcus; experiment: In vitro antimicrobial activity against aerobic bacteria Streptococcus C 24; format: functional
[23] = test system: Mus musculus; experiment: Peripheral plasma levels in mice after oral administration of 100 mg/kg dose for 0.25 hr; format: functional, organism-based; design: dose 100 mg/kg; outline: as §1
[24] = test system: Staphylococcus aureus; experiment: In vitro antimicrobial activity against aerobic bacteria Staphylococcus aureus V135; format: functional
[25] = test system: Streptococcus pneumoniae; experiment: In vitro antimicrobial activity against Streptococcus pneumoniae; format: functional
[26] = test system: Staphylococcus aureus; experiment: In vitro antimicrobial activity against Staphylococcus aureus X1; format: functional
[27] = test system: Mus musculus; experiment: Peripheral plasma levels in mice after oral administration of 100 mg/kg dose for 1 hr; format: functional, organism-based; design: dose 100 mg/kg; outline: as §1
[28] = test system: Staphylococcus epidermidis; experiment: In vitro antimicrobial activity against Staphylococcus epidermidis EPI1; format: functional
[29] = test system: Streptococcus; experiment: In vitro antimicrobial activity against aerobic bacteria Streptococcus D 2041; format: functional
[30] = test system: Staphylococcus aureus; experiment: In vitro antimicrobial activity against aerobic bacteria Staphylococcus aureus V41; format: functional
[31] = test system: Streptococcus pneumoniae; experiment: In vitro antimicrobial activity against aerobic bacteria Streptococcus pneumoniae B1-438; format: functional, streptococcus pneum
[32] = test system: Streptococcus; experiment: In vitro antimicrobial activity against aerobic bacteria Streptococcus B 14; format: functional
[33] = test system: Streptococcus pyogenes; experiment: In vitro antimicrobial activity against Streptococcus pyogenes C203; format: functional
[34] = test system: Streptococcus viridans; experiment: In vitro antimicrobial activity against aerobic bacteria Streptococcus viridans 9943; format: functional
[35] = test system: Streptococcus pyogenes; experiment: Activity against Streptococcus pyogenes C203 when administered orally; format: functional; details: po
Outline: (§2)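 Mouse protection test: infected mice were dosed twice, at 1 and 5 h postinfection, either subcutaneously or orally. […] The result is expressed as ED50 in mg/kg × 2.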

[36] = test system: Streptococcus pyogenes; experiment: Antimicrobial activity against Streptococcus pyogenes C203; format: functional
[37] = test system: Streptococcus pyogenes; experiment: Activity against Streptococcus pyogenes C203 when administered sc; format: functional; outline: as §2
[38] = test system: Streptococcus pyogenes; experiment: Effective dose against Streptococcus pyogenes C203 when administered sc; format: functional; outline: as §2
[39] = test system: Rattus norvegicus; experiment: Peripheral plasma levels in rats after oral administration of 100 mg/kg dose for 1 hr; format: functional, organism-based; design: dose 100 mg/kg
Outline: (§3)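 Rats received 100 mg/kg orally and were sampled for peripheral plasma. Concentrations were measured by Micrococcus luteus agar-diffusion microbiological assay in Antibiotic Medium 1, with zone sizes converted using the standard curve for the appropriate compound. Each value is the average of three rats per time point.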

[40] = test system: Mus musculus; experiment: Peripheral plasma levels in mice after oral administration of 50 mg/kg dose for 2 hr; format: functional, organism-based; design: dose 50 mg/kg; outline: as §1
[41] = test system: Mus musculus; experiment: Peripheral plasma levels in mice after oral administration of 50 mg/kg dose for 4 hr; format: functional, organism-based; design: dose 50 mg/kg; outline: as §1
[42] = test system: Rattus norvegicus; experiment: Peripheral plasma levels in rats after oral administration of 100 mg/kg dose for 0.25 hr; format: functional, organism-based; design: dose 100 mg/kg; outline: as §3
[43] = test system: Rattus norvegicus; experiment: Peripheral plasma levels in rats after oral administration of 100 mg/kg dose for 0.5 hr; format: functional, organism-based; design: dose 100 mg/kg; outline: as §3
[44] = test system: Rattus norvegicus; experiment: Peripheral plasma levels in rats after oral administration of 100 mg/kg dose for 4 hr; format: functional, organism-based; design: dose 100 mg/kg; outline: as §3
[45] = test system: Rattus norvegicus; experiment: Peripheral plasma levels in rats after oral administration of 100 mg/kg dose for 2 hr; format: functional, organism-based; design: dose 100 mg/kg; outline: as §3
[46] = test system: Mus musculus; experiment: Peripheral plasma levels in mice after oral administration of 50 mg/kg dose for 0.25 hr; format: functional, organism-based; design: dose 50 mg/kg; outline: as §1
[47] = test system: Mus musculus; experiment: Peripheral plasma levels in mice after oral administration of 50 mg/kg dose for 0.5 hr; format: functional, organism-based; design: dose 50 mg/kg; outline: as §1

CC[C@H]1OC(=O)C[C@@H](O)[C@H](C)[C@@H](O[C@@H]2O[C@H](C)[C@@H](O)[C@H](N(C)C)[C@H]2O)[C@@H](CCN2C(=O)c3ccccc3C2=O)C[C@@H](C)C(=O)/C=C/C(C)=C/[C@@H]1CO[C@@H]1O[C@H](C)[C@@H](O)[C@@H](OC)[C@H]1OC
MIC [1]: 32 µg/mL (≈ 35.4 µM) | Concentration [2]: 0.3 µg/mL | MIC [3]: 8 µg/mL (≈ 8.86 µM) | MIC [4]: 8 µg/mL (≈ 8.86 µM) | Concentration [5]: 0.8 µg/mL | Concentration [6]: 0.9 µg/mL | MIC [7]: 4 µg/mL (≈ 4.43 µM) | MIC [8]: > 128 µg/mL | MIC [9]: 0.25 µg/mL (≈ 0.277 µM) | MIC [10]: 4 µg/mL (≈ 4.43 µM) | MIC [11]: 8 µg/mL (≈ 8.86 µM) | ED50 [12]: 15 mg/kg | ED50 [13]: 2.7 mg/kg | MIC [14]: 32 µg/mL (≈ 35.4 µM) | MIC [15]: 32 µg/mL (≈ 35.4 µM) | MIC [16]: 0.5 µg/mL (≈ 0.554 µM) | MIC [17]: 32 µg/mL (≈ 35.4 µM) | MIC [18]: 0.5 µg/mL (≈ 0.554 µM) | Concentration [19]: < 0.1 µg/mL | MIC [20]: 0.1 µg/mL (≈ 0.111 µM) | MIC [21]: 2 µg/mL (≈ 2.21 µM) | MIC [22]: 0.5 µg/mL (≈ 0.554 µM) | Concentration [23]: < 0.1 µg/mL | MIC [24]: 0.5 µg/mL (≈ 0.554 µM) | MIC [25]: 2 µg/mL (≈ 2.21 µM) | MIC [26]: 0.12 µg/mL (≈ 0.133 µM) | Concentration [27]: 2.1 µg/mL | MIC [28]: 0.12 µg/mL (≈ 0.133 µM) | MIC [29]: 8 µg/mL (≈ 8.86 µM) | MIC [30]: 0.25 µg/mL (≈ 0.277 µM) | MIC [31]: > 128 µg/mL | MIC [32]: 8 µg/mL (≈ 8.86 µM) | MIC [33]: 0.25 µg/mL (≈ 0.277 µM) | MIC [34]: > 128 µg/mL

CC[C@H]1OC(=O)C[C@@H](O)[C@H](C)[C@@H](O[C@@H]2O[C@H](C)[C@@H](O)[C@H](N(C)C)[C@H]2OC(C)=O)[C@@H](CCOc2ccccc2)C[C@@H](C)C(=O)/C=C/C(C)=C/[C@@H]1CO[C@@H]1O[C@H](C)[C@@H](O)[C@@H](OC)[C@H]1OC
ED50 [35]: 9 mg/kg | MIC [36]: 1 µg/mL (≈ 1.12 µM) | ED50 [37]: 1 mg/kg

CC[C@H]1OC(=O)C[C@@H](O)[C@H](C)[C@@H](O[C@@H]2O[C@H](C)[C@@H](O[C@H]3C[C@@](C)(O)[C@@H](O)[C@H](C)O3)[C@H](N(C)C)[C@H]2O)[C@@H](C)C[C@@H](C)C(=O)/C=C/C(C)=C/[C@@H]1CO[C@@H]1O[C@H](C)[C@@H](O)[C@@H](O)[C@H]1OC [DEFORMYLMACROCIN]
ED50 [38]: > 10 mg/kg | MIC [11]: 128 µg/mL (≈ 146 µM) | ED50 [13]: > 10 mg/kg | MIC [15]: > 128 µg/mL | MIC [25]: 64 µg/mL (≈ 73.2 µM) | MIC [26]: 2 µg/mL (≈ 2.29 µM) | MIC [28]: 2 µg/mL (≈ 2.29 µM) | MIC [36]: 2 µg/mL (≈ 2.29 µM) | MIC [33]: 2 µg/mL (≈ 2.29 µM)

CC[C@H]1OC(=O)C[C@@H](O)[C@H](C)[C@@H](O[C@@H]2O[C@H](C)[C@@H](O)[C@H](N(C)C)[C@H]2O)[C@@H](CCF)C[C@@H](C)C(=O)/C=C/C(C)=C/[C@@H]1CO[C@@H]1O[C@H](C)[C@@H](O)[C@@H](OC)[C@H]1OC
Concentration [5]: 0.2 µg/mL | Concentration [39]: 0.1 µg/mL | MIC [11]: 8 µg/mL (≈ 10.3 µM) | ED50 [12]: 8 mg/kg | ED50 [13]: 5 mg/kg | MIC [15]: 16 µg/mL (≈ 20.6 µM) | Concentration [40]: 0.4 µg/mL | Concentration [41]: 0.1 µg/mL | Concentration [42]: 0.3 µg/mL | Concentration [43]: 0.5 µg/mL | Concentration [44]: 1.5 µg/mL | MIC [25]: 2 µg/mL (≈ 2.58 µM) | MIC [26]: 0.25 µg/mL (≈ 0.322 µM) | Concentration [45]: 1.9 µg/mL | MIC [28]: 0.12 µg/mL (≈ 0.155 µM) | Concentration [46]: < 0.1 µg/mL | MIC [33]: 0.25 µg/mL (≈ 0.322 µM) | Concentration [47]: < 0.1 µg/mL
